Series [1] addresses EntE (dihydroxybenzoate-AMP ligase) (Escherichia coli, UniProt P10378). The following applies: for Km / kcat: pH 7.8.
The target of series [2] is T1, EntE (Escherichia coli, UniProt P10378). In words: Dead-end inhibition of EntE by AMPCPP, coupled assay. The following applies: holo-EntB-ArCP 4 μM. It is filed as biochemical.
Series [3] concerns the target T1, EntE. Description: ITC of DHB binding to free EntE. The essentials: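 DHB binding was run by ITC at 25°C in 50 mM HEPES pH 7.8, 10 mM MgCl2. EntE was dialysed against this buffer and ligand was prepared in the dialysate. EntE concentration came from ε280 = 58 790 M⁻¹ cm⁻¹ and DHB by weight. 50 μM EntE in the cell; 1 mM DHB injected 5 μL every 230 s.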
The target in series [4] is T1, EntE. Description: ITC of Sal-AMS and DHB-AMS with EntE. The series is classed as binding.
Series [5] concerns the target T1, EntE. The series is classed as biochemical. The essentials: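 Stopped-flow coupled assay (myokinase/pyruvate kinase/LDH, NADH at 340 nm) in 100 mM HEPES pH 7.8, 10 mM MgCl2, 25°C. […] Bisubstrate adenylate analogues were varied. Equal volumes were mixed with 16 nM EntE and followed for 4 min. The first 20 s were discarded. Five traces were averaged per concentration and fitted to a slow-onset equation; kobs was plotted against inhibitor concentration.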

Another series relates to M. tuberculosis. The following applies: cited from earlier work.
In series [6] the target is T1, EntE. The following applies: competitive ligand in displacement ITC; cited from earlier work.
The test system of another series is Nc1ccc(C(=O)O)c(O)c1. Description: purified protein, by the assay type. The following applies: other: 25°C, pH 7.8, the other substrates fixed and saturating.
In another series the test system is O=C(O)c1cccc(O)c1. In words: purified protein, by the assay type. The following applies: other: 25°C, pH 7.8, the other substrates fixed and saturating.
The next series relates to O=C(O)c1cccc(O)c1O. Description: purified protein, by the assay type. The following applies: other: 25°C, pH 7.8, the other substrates fixed and saturating.
The mark [7] stands for this setting: 25°C, the other substrates fixed and saturating.

Converted amounts (≈) assume the structure as drawn. Like-named read-outs stand apart in the source and are kept apart here.

T1 sequence (P10378 whole entry): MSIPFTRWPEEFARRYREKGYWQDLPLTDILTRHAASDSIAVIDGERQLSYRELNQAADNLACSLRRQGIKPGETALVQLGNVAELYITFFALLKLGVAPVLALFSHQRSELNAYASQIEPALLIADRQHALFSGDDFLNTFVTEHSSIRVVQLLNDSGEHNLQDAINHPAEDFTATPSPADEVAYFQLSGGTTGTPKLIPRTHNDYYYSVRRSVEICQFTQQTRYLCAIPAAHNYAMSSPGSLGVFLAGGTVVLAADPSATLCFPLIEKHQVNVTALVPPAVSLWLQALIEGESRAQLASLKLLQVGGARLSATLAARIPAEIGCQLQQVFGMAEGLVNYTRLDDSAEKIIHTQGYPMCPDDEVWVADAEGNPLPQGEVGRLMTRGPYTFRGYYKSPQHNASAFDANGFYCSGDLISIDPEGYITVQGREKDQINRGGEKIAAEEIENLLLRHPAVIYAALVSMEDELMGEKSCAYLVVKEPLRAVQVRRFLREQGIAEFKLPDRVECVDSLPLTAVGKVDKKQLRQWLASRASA
Sequence of EntE (dihydroxybenzoate-AMP ligase) (P10378 whole entry): as above

With `Nc1ccc(C(=O)O)cc1` [4-aminobenzoic acid], the “substrate activity for the EntE reaction” value in series [1] (tested as substrate in the coupled assay) was “no activity was observed”.

Regarding `Nc1ncnc2c1ncn2C1OC(COP(=O)(O)CP(=O)(O)OP(=O)(O)O)C(O)C1O` (stereo not drawn) [AMPCPP, α, β-methyleneadenosine 5′-triphosphate], the “inhibition pattern versus ATP” value against EntE [2] (varied ATP, saturating DHB (80 μM)) was “competitive inhibition”. On EntE [2] (varied DHB, saturating ATP (5 mM)), the “inhibition pattern versus DHB” value is reported as “uncompetitive inhibition”.

Turning to `CC(C)(CO)[C@@H](O)C(=O)NCCC(=O)NCCS` [D-pantetheine], in [1] (setting [7]), the Km came to 34200 ± 2000 µM and the kcat worked out at 0.9 ± 0.1 s⁻¹.

`O=C(O)c1cccc(O)c1O` [DHB, 2,3-dihydroxybenzoic acid] displayed a Kd on EntE [3] of 8700 nM. This molecule displayed a n on EntE [3] (one-set of sites model) of 0.824 ± 0.00512. On EntE [3] (one-set of sites model, 25°C), this molecule showed a KA of 115000 ± 2800 M⁻¹, a ΔH of -16.5 ± 0.14 kcal/mol and a ΔS of −32.2 cal mol^−1 K ^−1.

For `Nc1ncnc2c1ncn2[C@@H]1O[C@H](COS(=O)(=O)NC(=O)c2cccc(O)c2O)[C@@H](O)[C@H]1O` [DHB-AMS, 5′-O-[N-(2,3-dihydroxybenzoyl)sulfamoyl]adenosine], the TΔS at EntE [4] (293 K, calculated from eq 11) was -0.4 kcal/mol. In addition, the “−ΔG” value at EntE [4] (293 K, calculated from eq 11) is 15.0 kcal/mol. For the same molecule, on EntE [4] (ITC), the “fold lower KD than Sal-AMS” value came to 10 fold. The Kd at EntE [4] (KA, displacement ITC with 200 mM salicylic acid, 293 K, pH 8.0) is 0.00627 nM; on EntE [4] (KD, displacement ITC with salicylic acid, KD = 1/KA, 20°C) it was 0.0075 nM. Moreover, on EntE [4] (displacement ITC), the “n (number of binding sites per monomer)” value came out at 1.12 ± 0.03. The “−ΔH” value at EntE [4] (stoichiometric titration at high c, 293 K) is 15.4 kcal/mol. At EntE [5], the Ki came out at 3.8 nM. The type of inhibition result at EntE [5] (time-courses of product formation) is “slow-onset tight-binding inhibitors”.

On to `NNC(=O)c1ccncc1` [isoniazid], for which the MIC99 in the series on M. tuberculosis was 0.18 µM (≈ 0.0247 µg/mL).

On to `O=C(O)c1ccccc1O` [salicylic acid], for which the “KA^B” value at EntE [6] is 4740 M⁻¹. The Km in series [1] (setting [7]) came out at 70 ± 4 µM. Besides, the kcat in [1] was determined as 0.8 ± 0.1 s⁻¹.

In the case of “EntE (dihydroxybenzoate-AMP ligase) (Escherichia coli K-12)”, the Km with Nc1ccc(C(=O)O)c(O)c1 was found to be 3100 ± 300 µM. In addition, in the series with O=C(O)c1cccc(O)c1, the Km stood at 70 ± 8 µM, the kcat is 0.3 ± 0.01 s⁻¹ and the kcat/Km was determined as 4600 M⁻¹ s⁻¹. For the same molecule, in the series on O=C(O)c1cccc(O)c1O, the Km came to 2.5 ± 0.3 µM and the kcat/Km worked out at 880000 M⁻¹ s⁻¹.
